Assay outcomes from PubChem BioAssay.
Only some compounds are listed: those with a hit (about 3.7% of all), similar ones and a draw of the others.
EP2 antag – human EP2 receptor antagonists, primary screen, TR-FRET cAMP, C6 glioma cells; AID 1422, 2008; 260,000 compounds, 0.52% hits; C6 glioma cells expressing human EP2; cells stimulated with saturating PGE2; inhibition, % at 25 µM;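 active = percent inhibition above 40 after rounding to a whole number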;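 also: rat C6 glioma host cells with rolipram phosphodiesterase inhibitor present; the protocol text gives 20 µM as final concentration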
OX1R antag-1 – antagonists of human orexin 1 receptor (OX1R); 330,000 compounds, 1.8% hits; Orexin/Hypocretin receptor type 1 (Homo sapiens), O43613; inhibition, % at 6.6 µM; OX1R-expressing cells, FRET antagonist read-out; in the data active = inhibition mostly above about 38%, no sharp cut-off; inactive = mostly below about 40%;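 also: 0% = agonist challenge alone and 100% = reference antagonist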
Target sequence (O43613 whole entry, looked up): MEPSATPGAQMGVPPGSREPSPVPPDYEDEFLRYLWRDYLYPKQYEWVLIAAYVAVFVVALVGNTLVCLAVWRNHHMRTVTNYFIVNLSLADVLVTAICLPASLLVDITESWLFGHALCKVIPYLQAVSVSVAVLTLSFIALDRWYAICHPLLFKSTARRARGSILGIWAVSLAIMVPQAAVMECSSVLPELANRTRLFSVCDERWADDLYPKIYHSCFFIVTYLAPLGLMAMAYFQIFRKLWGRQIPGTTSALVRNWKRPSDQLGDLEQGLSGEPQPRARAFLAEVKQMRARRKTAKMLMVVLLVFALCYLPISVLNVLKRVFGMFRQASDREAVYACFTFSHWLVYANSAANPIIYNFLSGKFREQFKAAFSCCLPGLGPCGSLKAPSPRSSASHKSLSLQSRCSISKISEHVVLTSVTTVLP
EP2 mod – EP2 receptor modulators, cAMP readout, primary screen, cell-based, HTRF cAMP, PGE2 stimulation; Prostaglandin E2 receptor EP2 subtype (Homo sapiens), P43116; 260,000 compounds, 0.83% hits; EP2-expressing cells, cAMP HTRF FRET, PGE2 co-stimulation; induction, % at 25 µM;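 active = compounds whose cAMP rise, as percent of the full-agonist control response, exceeds 60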;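 also: rat C6 glioma line stably carrying human EP2 under a CMV promoter; the protocol text gives 20 µM as final concentration; 100% = response of wells given 1 µM PGE2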
OX1R antag-2 – OX1R (HCRTR1) antagonists, primary screen, fluorescence, CHO/OX1R cells, Fluo-8 calcium, orexin A; Orexin/Hypocretin receptor type 1 (Homo sapiens), O43613; Fluo-8 calcium fluorescence; inhibition, % at 5 µM; 330,000 compounds, 0.43% hits; AID 434989, 2010;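 active = inhibition above its plate's threshold, mean inhibition of all tested compounds on the plate plus 3 SD, cut at about 37% in these data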;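 also: 0% = orexin A challenge wells and 100% = SB-334867-A antagonist wells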
GPR7 antagonist – GPR7 receptor antagonists, primary screen, cell-based, fluorescence, single concentration. Neuropeptides B/W receptor type 1 (Homo sapiens), P48145. GPR7-expressing cells, fluorescence antagonist assay. inhibition, % at 4.4 µM. 290,000 compounds, 1.1% hits; in the data active = inhibition above about 16%, passing the limit was not always enough;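 also: cells stimulated with the agonist NPW; 0% = agonist with vehicle and 100% = vehicle without agonist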
CHO parental Ca – ATP-evoked calcium signal inhibitors, parental CHO, primary screen, counter-screen for OX1R antagonist project, cell-based, fluorescence, Fluo-8 calcium dye; 330,000 compounds, 0.63% hits; inhibition, % at 5.6 µM; parental CHO-K1, ATP-induced calcium, Fluo-8 fluorescence;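 active = inhibition above that plate's mean sample inhibition plus 3 SD, cut at about 26% in these data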;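 also: 0% = ATP-challenged DMSO wells and 100% = DMSO wells without ATP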
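material = parental CHO cells | also added = ATP as calcium-mobilizing challenge | dosing = single point at 5.6 µM | detection = intracellular calcium via Fluo-8 no-wash fluorescent dye | read-out = % inhibition | benchmarks = low control ATP plus DMSO, high control DMSO only | repeats = one well per compound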
GPR7 antag cf – GPR7 receptor antagonists, confirmation, cell-based, fluorescence, single concentration; GPR7-expressing cells, calcium fluorescence antagonist mode; shares compounds with GPR7 antagonist; inhibition, % at 4.4 µM; 2,400 compounds, 52% hits; AID 1952, 2009; in the data active = inhibition above about 24%;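 also: stimulated with the GPR7 agonist NPW; 0% = agonist plus vehicle and 100% = vehicle alone without agonist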
MCHR1 antagonist – MCHR1 antagonists in cells, counter-screen for GPR7 antagonist project, cell-based, fluorescence, human | 2,400 compounds, 62% hits | shares compounds with GPR7 antagonist | AID 2148, 2009 | inhibition, % at 4.4 µM | MCHR1-expressing cells, fluorescence antagonist assay; in the data active = inhibition above about 22%;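 also: 0% = vehicle with agonist and 100% = vehicle without agonist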
The depositor's hits bear a star.

How did O=C(CSC1=NCCS1)NC(NC(=O)CSC1=NCCS1)c1ccccc1 do in these assays?
EP2 antag: 6; OX1R antag-1: 24; EP2 mod: -21; OX1R antag-2: 9; GPR7 antagonist: 29*; CHO parental Ca: -4; GPR7 antag cf: 2; MCHR1 antagonist: -1

Results for COc1ccc(NC(=O)c2cc([N+](=O)[O-])ccc2NC(=O)CNCc2ccccn2)c(OC)c1 ?
OX1R antag-1: 34; OX1R antag-2: -5; GPR7 antagonist: 2; CHO parental Ca: -5

Results for O=C(N=c1ccn(-c2nc3ccccc3nc2NS(=O)(=O)c2ccc(Cl)cc2)cc1)c1ccccc1Cl ?
EP2 antag: 10; OX1R antag-1: 6; EP2 mod: 14; OX1R antag-2: -15; GPR7 antagonist: -13; CHO parental Ca: 4

What do the screens show for `CCOc1cc(CNC2CCCC2)cc(Cl)c1OCc1ccc(F)cc1`?
EP2 antag: 11; OX1R antag-1: 20; EP2 mod: -26; OX1R antag-2: 6; GPR7 antagonist: 25*; CHO parental Ca: 12; GPR7 antag cf: 49*; MCHR1 antagonist: 54*

What do the screens show for `Cc1ccc(C(=O)c2oc3ccc(Cl)cc3c2NC(=O)CN2CCN(C)CC2)cc1`?
OX1R antag-1: -7; OX1R antag-2: -7; GPR7 antagonist: 24*; CHO parental Ca: -10; GPR7 antag cf: 29*; MCHR1 antagonist: 42*

Results for Cc1cnccc1CN(C)C(=O)C1CCC(=O)N(Cc2ccccc2F)C1 (stereo unspecified) ?
OX1R antag-1: 7; OX1R antag-2: -17; GPR7 antagonist: -8; CHO parental Ca: -8

What do the screens show for `CCCCN1/C(=C/c2ccc3ccccc3[n+]2CC)Sc2ccccc21`?
EP2 antag: 12; EP2 mod: -66; GPR7 antagonist: 85*; GPR7 antag cf: 81*; MCHR1 antagonist: 79*

What do the screens show for `O=C(COC(=O)c1ccccn1)NCc1ccccc1Cl`?
EP2 antag: 8; OX1R antag-1: 13; EP2 mod: 16; OX1R antag-2: 9; GPR7 antagonist: 24*; CHO parental Ca: -7; GPR7 antag cf: 1; MCHR1 antagonist: 15

What do the screens show for `N#C/C(=C\c1coc2ccccc2c1=O)C(N)=S`?
EP2 antag: 4; OX1R antag-1: 12; EP2 mod: 25; OX1R antag-2: -4; GPR7 antagonist: -8; CHO parental Ca: -9

Results for O=C(Nc1ccccc1O)c1ccc(Br)o1 ?
EP2 antag: 7; EP2 mod: -57

How did C/C(=N\NC(=O)C1CC1(C)c1ccccc1)c1ccco1 (stereo unspecified) do in these assays?
EP2 antag: 6; OX1R antag-1: 8; EP2 mod: -67; OX1R antag-2: -13; GPR7 antagonist: -10; CHO parental Ca: -20

What do the screens show for `O=c1c2ccc([N+](=O)[O-])cc2ncn1CCOc1ccc(Cl)cc1`?
EP2 antag: 0; OX1R antag-1: 31; EP2 mod: -18; OX1R antag-2: -6; GPR7 antagonist: 26*; CHO parental Ca: -14; GPR7 antag cf: 44*; MCHR1 antagonist: 62*

How did O=C(c1ccccc1)c1ccc(Sc2ccc([N+](=O)[O-])cc2)cc1 do in these assays?
EP2 antag: 3; OX1R antag-1: 21; EP2 mod: -24; OX1R antag-2: 2; GPR7 antagonist: 22*; CHO parental Ca: 6; GPR7 antag cf: 22; MCHR1 antagonist: 53*

What do the screens show for `CC(C)CCNC(=O)C(c1ccco1)N(Cc1cccs1)C(=O)Cn1nnc2ccccc21` (stereo unspecified)?
EP2 antag: 18; EP2 mod: 7; GPR7 antagonist: 33*; GPR7 antag cf: 11; MCHR1 antagonist: 10

How did Cc1ccc[n+](CC(=O)OC2CC(C)CCC2C(C)C)c1 (stereo unspecified) do in these assays?
EP2 antag: 11; EP2 mod: 36

Results for Cc1nc(CCNC(=O)CC2C(=O)NCCN2Cc2ccoc2)nc2c1CCCC2 (stereo unspecified) ?
EP2 antag: -2; OX1R antag-1: 2; EP2 mod: -5; OX1R antag-2: 4; GPR7 antagonist: -11; CHO parental Ca: -9

What do the screens show for `O=C(Nc1ccc(Cl)cc1)N1CCCN(Cc2ccc(F)cc2)C1`?
EP2 antag: 8; OX1R antag-1: 4; EP2 mod: -32; OX1R antag-2: -5; GPR7 antagonist: 88*; CHO parental Ca: -8; GPR7 antag cf: 43*; MCHR1 antagonist: 42*

Results for O=C(COc1ccc(S(=O)(=O)NCc2ccccc2)cc1Cl)NCC1CCCO1 (stereo unspecified) ?
EP2 antag: 0; OX1R antag-1: 6; EP2 mod: -2; OX1R antag-2: -7; GPR7 antagonist: 8; CHO parental Ca: -17

Results for O=[N+]([O-])c1ccc(NC(=S)NCCc2ccccc2)cc1 ?
EP2 antag: 19; OX1R antag-1: 47*; EP2 mod: -76; OX1R antag-2: 6; GPR7 antagonist: 47*; CHO parental Ca: 51*; GPR7 antag cf: 61*; MCHR1 antagonist: 59*

How did CC(C)NC(=O)CSc1nnc(-c2ccc(S(=O)(=O)NCc3cccs3)cc2)o1 do in these assays?
EP2 antag: 9; EP2 mod: 3

How did Fc1ccc(CNC(=S)Nc2cccc(Cl)c2)cc1 do in these assays?
EP2 antag: 4; OX1R antag-1: 13; EP2 mod: -74; OX1R antag-2: 15; GPR7 antagonist: 36*; CHO parental Ca: 41*; GPR7 antag cf: 14; MCHR1 antagonist: 53*

What do the screens show for `N#Cc1nc(COc2ccc(F)cc2)oc1N1CCN(Cc2ccccc2)CC1`?
OX1R antag-1: 50; EP2 mod: -10; OX1R antag-2: 0; GPR7 antagonist: 35*; CHO parental Ca: -16; GPR7 antag cf: 33*; MCHR1 antagonist: 52*
